Data reported in ChEMBL document CHEMBL1132915.

Key:
[1] = target: Xaa-Pro dipeptidase (Alteromonas sp.) (UniProt Q44238); assay: Ratio of kinetic constant Kcat to Km Sp and Kcat to Km Rp from initial velocity assay against OPAA from Alteromonas sp. JD6.5
Procedure, shortened: (§1)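 Recombinant OPAA expressed in E. coli XL1 (plasmid pTCJS4), then ammonium sulfate and Q-Sepharose purification. Continuous plate assay at 25 °C with 1 μg enzyme in 50 mM bis-Tris propane pH 8.5, 100 mM NaCl, 0.1 mM MnCl2. Phenyl-containing and diisopropyl substrates had 5% methanol, diphenyl substrate 20%. p-Nitrophenol release was read at 400 nm (ε 17,000 M⁻¹ cm⁻¹). Rates were fitted to v = kcat·E·A/(Km + A).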

[2] = target: Xaa-Pro dipeptidase (Alteromonas sp.) (UniProt Q44238); assay: Ratio of kinetic constant Kcat to Km from initial velocity assay against OPAA from Alteromonas sp. JD6.5; procedure, shortened: as §1
[3] = target: Xaa-Pro dipeptidase (Alteromonas sp.) (UniProt Q44238); assay: Kinetic constant Kcat from initial velocity assay against Organophosphorus acid anhydrolase from Alteromonas sp. JD6.5; procedure, shortened: as §1
[4] = target: Xaa-Pro dipeptidase (Alteromonas sp.) (UniProt Q44238); assay: Ratio of kinetic constant K1 to K2 from progress curves against OPAA from Alteromonas sp. JD6.5
Procedure, shortened: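 Time-course assays at 25 °C in a cuvette spectrophotometer, started by adding enzyme to 3.0 mL of 50 mM bis-Tris propane pH 8.5, 100 mM NaCl, 0.1 mM MnCl2, without methanol. Complete hydrolysis was followed at 400 nm. Traces were fitted to single or double exponential equations to give rate constants for the two enantiomers, and their ratio was taken.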

[5] = tested on: CCO[P@@](=O)(Oc1ccccc1)Oc1ccc([N+](=O)[O-])cc1; assay: (§2) Kinetic constant Km from initial velocity assay against Organophosphorus acid anhydrolase from Alteromonas sp. JD6.5; procedure, shortened: as §1
[6] = tested on: CO[P@](=O)(Oc1ccccc1)Oc1ccc([N+](=O)[O-])cc1; assay: as §2; procedure, shortened: as §1
[7] = tested on: COP(=O)(OC)Oc1ccc([N+](=O)[O-])cc1; assay: as §2; procedure, shortened: as §1
[8] = tested on: CCO[P@](=O)(OC)Oc1ccc([N+](=O)[O-])cc1; assay: as §2; procedure, shortened: as §1
[9] = tested on: CCO[P@@](=O)(OC)Oc1ccc([N+](=O)[O-])cc1; assay: as §2; procedure, shortened: as §1
[10] = tested on: O=[N+]([O-])c1ccc(OP(=O)(Oc2ccccc2)Oc2ccccc2)cc1; assay: as §2; procedure, shortened: as §1
[11] = tested on: CC(C)O[P@](=O)(Oc1ccccc1)Oc1ccc([N+](=O)[O-])cc1; assay: as §2; procedure, shortened: as §1
[12] = tested on: CCO[P@](=O)(Oc1ccccc1)Oc1ccc([N+](=O)[O-])cc1; assay: as §2; procedure, shortened: as §1
[13] = tested on: CO[P@](=O)(Oc1ccc([N+](=O)[O-])cc1)OC(C)C; assay: as §2; procedure, shortened: as §1
[14] = tested on: CO[P@@](=O)(Oc1ccc([N+](=O)[O-])cc1)OC(C)C; assay: as §2; procedure, shortened: as §1
[15] = tested on: CO[P@@](=O)(Oc1ccccc1)Oc1ccc([N+](=O)[O-])cc1; assay: as §2; procedure, shortened: as §1
[16] = tested on: CC(C)O[P@@](=O)(Oc1ccccc1)Oc1ccc([N+](=O)[O-])cc1; assay: as §2; procedure, shortened: as §1
[17] = tested on: CCOP(=O)(OCC)Oc1ccc([N+](=O)[O-])cc1; assay: as §2; procedure, shortened: as §1
[18] = target: Xaa-Pro dipeptidase (Alteromonas sp.) (UniProt Q44238); assay: Ratio of kinetic constant Kcat to Km by linear fit to data against OPAA from Alteromonas sp. JD6.5
Procedure, shortened: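 kcat/Km was taken from a linear fit to initial-rate data. Continuous 400 nm p-nitrophenol assay at 25 °C with 1 μg recombinant OPAA (E. coli XL1/pTCJS4). Buffer was 50 mM bis-Tris propane pH 8.5, 100 mM NaCl, 0.1 mM MnCl2, plus 5–20% methanol depending on substrate.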

[19] = target: Xaa-Pro dipeptidase (Alteromonas sp.) (UniProt Q44238); assay: Kinetic constant Kcat from initial velocity assay (at 7.6 mM substrate) against Organophosphorus acid anhydrolase from Alteromonas sp. JD6.5
Procedure, shortened: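 Initial-rate assay at a single substrate concentration of 7.6 mM. Used 1 μg purified recombinant OPAA (E. coli XL1/pTCJS4) at 25 °C in 50 mM bis-Tris propane pH 8.5, 100 mM NaCl, 0.1 mM MnCl2, with methanol cosolvent as needed. Hydrolysis was followed at 400 nm as p-nitrophenol (ε 17,000 M⁻¹ cm⁻¹).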

Sequence of Xaa-Pro dipeptidase (Alteromonas sp.) (UniProt Q44238) (Q44238 whole entry, looked up): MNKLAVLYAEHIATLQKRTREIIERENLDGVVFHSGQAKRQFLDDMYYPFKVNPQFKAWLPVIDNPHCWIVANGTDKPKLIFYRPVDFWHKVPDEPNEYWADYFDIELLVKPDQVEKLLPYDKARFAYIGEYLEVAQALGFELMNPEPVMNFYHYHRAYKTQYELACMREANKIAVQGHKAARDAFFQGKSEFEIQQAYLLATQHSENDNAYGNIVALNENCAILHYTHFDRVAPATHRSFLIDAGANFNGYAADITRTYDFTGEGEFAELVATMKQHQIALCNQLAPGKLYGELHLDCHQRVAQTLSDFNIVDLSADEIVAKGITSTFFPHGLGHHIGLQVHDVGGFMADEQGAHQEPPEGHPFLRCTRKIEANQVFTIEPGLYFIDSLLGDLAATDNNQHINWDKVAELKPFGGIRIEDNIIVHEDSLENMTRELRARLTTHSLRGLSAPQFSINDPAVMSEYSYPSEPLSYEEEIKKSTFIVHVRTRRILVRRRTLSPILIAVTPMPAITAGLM

Molecule | Ratio [1] | k cat/Km [2] [M⁻¹ s⁻¹] | k cat [3] [s⁻¹] | Ratio [4] | other results
CC(C)O[P@](=O)(Oc1ccccc1)Oc1ccc([N+](=O)[O-])cc1 | < 3 | 240 | 0.1 | 3.5 | –
CO[P@@](=O)(Oc1ccc([N+](=O)[O-])cc1)OC(C)C | 23 | 190 | 3.6 | 100 | –
CO[P@@](=O)(Oc1ccccc1)Oc1ccc([N+](=O)[O-])cc1 | – | 9990 | 40 | – | –
O=[N+]([O-])c1ccc(OP(=O)(Oc2ccccc2)Oc2ccccc2)cc1 | – | 530 | 0.1 | – | –
CCO[P@](=O)(Oc1ccccc1)Oc1ccc([N+](=O)[O-])cc1 | < 3 | 300 | 0.2 | 2.8 | –
Xaa-Pro dipeptidase (Alteromonas sp.) (from UniProt Q44238) | – | – | – | – | Km [5]: 2 mM; Km [6]: 0.8 mM; Km [7]: 9.5 mM; Km [8]: 14 mM; Km [9]: 8.3 mM; Km [10]: 0.2 mM; Km [11]: 0.3 mM; Km [12]: 0.6 mM; Km [13]: 12 mM; Km [14]: 19 mM; Km [15]: 4 mM; Km [16]: 1.3 mM; Km [17]: > 7.6 mM
CCO[P@@](=O)(OC)Oc1ccc([N+](=O)[O-])cc1 | 36 | 90 | 0.8 | 112 | –
COP(=O)(OC)Oc1ccc([N+](=O)[O-])cc1 | – | 140 | 1.4 | – | –
CC(C)O[P@@](=O)(Oc1ccccc1)Oc1ccc([N+](=O)[O-])cc1 | – | 150 | 0.2 | – | –
CCO[P@@](=O)(Oc1ccccc1)Oc1ccc([N+](=O)[O-])cc1 | – | 360 | 0.7 | – | –
CO[P@](=O)(Oc1ccc([N+](=O)[O-])cc1)OC(C)C | – | 4510 | 54 | – | –
CO[P@](=O)(Oc1ccccc1)Oc1ccc([N+](=O)[O-])cc1 | 4 | 2340 | 1.8 | 14.5 | –
CCO[P@](=O)(OC)Oc1ccc([N+](=O)[O-])cc1 | – | 3250 | 47 | – | –
CCOP(=O)(OCC)Oc1ccc([N+](=O)[O-])cc1 | – | – | – | – | k cat/Km [18]: 280 M⁻¹ s⁻¹; k cat [19]: 1.8 s⁻¹
